# Assay results reported in ChEMBL document CHEMBL2429759, “Anti-tumor activity evaluation of novel chrysin-organogermanium(IV) complex in MCF-7 cells” (Bioorg Med Chem Lett, 2013).
# Calls of active or inactive are those of the source. The rule behind the calls is not given here.
# Legend:
# HepG2 [1] = experiment: Growth inhibition of human HepG2 cells at 20 ug/ml by MTT assay; format: functional
# MCF7 [2] = experiment: Induction of apoptosis in human MCF7 cells assessed as necrotic cells at 20 ug/ml after 24 hrs by annexin-V FITC/propidium iodide staining-based flow cytometry (reference value: 0.3%); format: functional, cell-based
# Procedure, shortened: (§1)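 Apoptosis in MCF-7 after 24 h exposure to 5, 10 or 20 μg/mL complex; annexin-V-FITC/PI staining with flow cytometry. Quadrants: Q3 live, Q4 apoptotic, Q2 necrotic or late apoptotic.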
# MCF7 [3] = experiment: Induction of apoptosis in human MCF7 cells assessed as segmentation of nuclei at 10 ug/ml by DAPI staining-based immunofluorescence analysis relative to control; format: functional, cell-based
# Procedure, shortened: (§2)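 Nuclear morphology of control and 10 μg/mL-treated MCF-7 cells visualised by DAPI staining under fluorescence microscopy.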
# MCF7 [4] = experiment: Growth inhibition of human MCF7 cells at 30 ug/ml by MTT assay; format: functional
# MCF7 [5] = experiment: Cell cycle arrest in human MCF7 cells assessed as accumulation at G2/M phase at 10 ug/ml after 24 hrs by propidium iodide staining-based flow cytometry (reference value: 7.43 +/- 0.98%); format: functional
# MCF7 [6] = experiment: Disruption of microfilament organization in human MCF7 cells at 10 ug/ml by immunofluorescence analysis; format: functional, cell-based
# MCF7 [7] = experiment: Induction of apoptosis in human MCF7 cells assessed as disruption of mitochondrial membrane potential measured as mean fluorescence intensity at 10 ug/ml by rhodamine 123 staining-based flow cytometry (reference value: 3094 no unit); format: functional, cell-based
# MCF7 [8] = experiment: Growth inhibition of human MCF7 cells by MTT assay; format: functional, cell-based
# HepG2 [9] = experiment: Growth inhibition of human HepG2 cells at 5 ug/ml by MTT assay; format: functional
# MCF7 [10] = experiment: Induction of apoptosis in human MCF7 cells assessed as intracellular ROS production measured as mean fluorescence intensity at 5 ug/ml using DCFH-DA staining-based flow cytometry (reference value: 101.50 no unit); format: functional, cell-based
# MCF7 [11] = experiment: Induction of apoptosis in human MCF7 cells assessed as viable cells at 5 ug/ml after 24 hrs by annexin-V FITC/propidium iodide staining-based flow cytometry (reference value: 98.1%); format: functional, cell-based; procedure, shortened: as §1
# COLO 205 [12] = experiment: Growth inhibition of human COLO205 cells by MTT assay; format: functional, cell-based
# MCF7 [13] = experiment: Induction of apoptosis in human MCF7 cells assessed as necrotic cells at 5 ug/ml after 24 hrs by annexin-V FITC/propidium iodide staining-based flow cytometry (reference value: 0.3%); format: functional, cell-based; procedure, shortened: as §1
# HepG2 [14] = experiment: Growth inhibition of human HepG2 cells at 10 ug/ml by MTT assay; format: functional
# MCF7 [15] = experiment: Induction of apoptosis in human MCF7 cells assessed as disruption of mitochondrial membrane potential measured as mean fluorescence intensity at 5 ug/ml by rhodamine 123 staining-based flow cytometry (reference value: 3094 no unit); format: functional, cell-based
# MCF7 [16] = experiment: Induction of apoptosis in human MCF7 cells assessed as caspase 9 activation at 20 ug/ml by fluorometric analysis (reference value: 100%); format: functional, cell-based
# Procedure, shortened: (§3)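 Caspase-3, -8 and -9 activities read fluorometrically in whole-cell extracts of treated MCF-7; mean ± standard deviation of three independent experiments.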
# MCF7 [17] = experiment: Induction of apoptosis in human MCF7 cells assessed as intracellular ROS production measured as mean fluorescence intensity at 10 ug/ml using DCFH-DA staining-based flow cytometry (reference value: 101.50 no unit); format: functional, cell-based
# MCF7 [18] = experiment: Induction of apoptosis in human MCF7 cells assessed as early apoptotic cells at 10 ug/ml after 24 hrs by annexin-V FITC/propidium iodide staining-based flow cytometry (reference value: 0.5%); format: functional, cell-based; procedure, shortened: as §1
# MCF7 [19] = experiment: Cell cycle arrest in human MCF7 cells assessed as accumulation at G2/M phase at 20 ug/ml after 24 hrs by propidium iodide staining-based flow cytometry (reference value: 7.43 +/- 0.98%); format: functional
# HepG2 [20] = experiment: Growth inhibition of human HepG2 cells by MTT assay; format: functional, cell-based
# MCF7 [21] = experiment: Induction of apoptosis in human MCF7 cells assessed as disruption of mitochondrial membrane potential measured as mean fluorescence intensity at 20 ug/ml by rhodamine 123 staining-based flow cytometry (reference value: 3094 no unit); format: functional, cell-based
# MCF7 [22] = experiment: Induction of apoptosis in human MCF7 cells assessed as late apoptotic cells at 20 ug/ml after 24 hrs by annexin-V FITC/propidium iodide staining-based flow cytometry (reference value: 1.0%); format: functional, cell-based; procedure, shortened: as §1
# MCF7 [23] = experiment: Induction of apoptosis in human MCF7 cells assessed as viable cells at 20 ug/ml after 24 hrs by annexin-V FITC/propidium iodide staining-based flow cytometry (reference value: 98.1%); format: functional, cell-based; procedure, shortened: as §1
# MCF7 [24] = experiment: Growth inhibition of human MCF7 cells at 10 ug/ml by MTT assay; format: functional
# MCF7 [25] = experiment: Induction of apoptosis in human MCF7 cells assessed as caspase 3 activation at 20 ug/ml by fluorometric analysis (reference value: 100%); format: functional, cell-based; procedure, shortened: as §3
# MCF7 [26] = experiment: Antimigratory activity against human MCF7 cells at 2.5 to 20 ug/ml after 24 hrs by wound-healing assay; format: functional, cell-based
# Procedure, shortened: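 Scratch wound-healing: monolayers wounded with a p200 pipette tip, kept with or without complex; images taken at 0 and 24 h; reference lines drawn equidistant.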
# MCF7 [27] = experiment: Induction of apoptosis in human MCF7 cells assessed as early apoptotic cells at 20 ug/ml after 24 hrs by annexin-V FITC/propidium iodide staining-based flow cytometry (reference value: 0.5%); format: functional, cell-based; procedure, shortened: as §1
# COLO 205 [28] = experiment: Growth inhibition of human COLO205 cells at 10 ug/ml by MTT assay; format: functional
# MCF7 [29] = experiment: Induction of apoptosis in human MCF7 cells assessed as early apoptotic cells at 5 ug/ml after 24 hrs by annexin-V FITC/propidium iodide staining-based flow cytometry (reference value: 0.5%); format: functional, cell-based; procedure, shortened: as §1
# COLO 205 [30] = experiment: Growth inhibition of human COLO205 cells at 30 ug/ml by MTT assay; format: functional
# MCF7 [31] = experiment: Cell cycle arrest in human MCF7 cells assessed as accumulation at G2/M phase at 5 ug/ml after 24 hrs by propidium iodide staining-based flow cytometry (reference value: 7.43 +/- 0.98%); format: functional
# MCF7 [32] = experiment: Induction of apoptosis in human MCF7 cells assessed as late apoptotic cells at 5 ug/ml after 24 hrs by annexin-V FITC/propidium iodide staining-based flow cytometry (reference value: 1.0%); format: functional, cell-based; procedure, shortened: as §1
# MCF7 [33] = experiment: Disruption of cell integrity in human MCF7 cells at 10 ug/ml by immunofluorescence analysis; format: functional, cell-based
# Procedure, shortened: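 MCF-7 cells treated with complex at various concentrations; α-tubulin stained with Tubulin-Tracker red and fibre network imaged by immunofluorescence microscopy.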
# HepG2 [34] = experiment: Growth inhibition of human HepG2 cells at 30 ug/ml by MTT assay; format: functional
# MCF7 [35] = experiment: Cell cycle arrest in human MCF7 cells assessed as accumulation at G2/M phase at 2.5 ug/ml after 24 hrs by propidium iodide staining-based flow cytometry (reference value: 7.43 +/- 0.98%); format: functional
# MCF7 [36] = experiment: Disruption of cell morphology in human MCF7 cells assessed as decrease in tip-cell adhesion force at 10 ug/ml by atomic force microscopy relative to control; format: functional, cell-based
# Procedure, shortened: (§4)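 AFM high-resolution topography and force measurements on control MCF-7 cells and cells treated with 10 μg/mL complex, assessing surface ultrastructure, rigidity and tip-cell adhesion force.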
# MCF7 [37] = experiment: Induction of apoptosis in human MCF7 cells assessed as viable cells at 10 ug/ml after 24 hrs by annexin-V FITC/propidium iodide staining-based flow cytometry (reference value: 98.1%); format: functional, cell-based; procedure, shortened: as §1
# MCF7 [38] = experiment: Induction of apoptosis in human MCF7 cells assessed as gatheration of condensed chromatin at periphery of nuclear membrane at 10 ug/ml by DAPI staining-based immunofluorescence analysis relative to control; format: functional, cell-based; procedure, shortened: as §2
# MCF7 [39] = experiment: Growth inhibition of human MCF7 cells at 5 ug/ml by MTT assay; format: functional
# MCF7 [40] = experiment: Induction of apoptosis in human MCF7 cells assessed as late apoptotic cells at 10 ug/ml after 24 hrs by annexin-V FITC/propidium iodide staining-based flow cytometry (reference value: 1.0%); format: functional, cell-based; procedure, shortened: as §1
# MCF7 [41] = experiment: Induction of apoptosis in human MCF7 cells assessed as caspase 8 activation at 20 ug/ml by fluorometric analysis (reference value: 100%); format: functional, cell-based; procedure, shortened: as §3
# COLO 205 [42] = experiment: Growth inhibition of human COLO205 cells at 5 ug/ml by MTT assay; format: functional
# MCF7 [43] = experiment: Disruption of cell morphology in human MCF7 cells assessed as deformed shrunk cell tails at 10 ug/ml by atomic force microscopy relative to control; format: functional, cell-based; procedure, shortened: as §4
# COLO 205 [44] = experiment: Growth inhibition of human COLO205 cells at 20 ug/ml by MTT assay; format: functional
# MCF7 [45] = experiment: Growth inhibition of human MCF7 cells at 20 ug/ml by MTT assay; format: functional
# MCF7 [46] = experiment: Induction of apoptosis in human MCF7 cells assessed as intracellular ROS production measured as mean fluorescence intensity at 2.5 ug/ml using DCFH-DA staining-based flow cytometry (reference value: 101.50 no unit); format: functional, cell-based
# MCF7 [47] = experiment: Induction of apoptosis in human MCF7 cells assessed as necrotic cells at 10 ug/ml after 24 hrs by annexin-V FITC/propidium iodide staining-based flow cytometry (reference value: 0.3%); format: functional, cell-based; procedure, shortened: as §1
substance,measurement,setting,value
5-hydroxy-2-phenyl-7-(triphenylgermyloxy)-4H-chromen-4-one ethanol,growth inhibition (GI),HepG2 [1],31.1%
same,Activity,MCF7 [2],0.6%
same,Activity,MCF7 [3],Active
same,growth inhibition (GI),MCF7 [4],42.1%
same,Activity,MCF7 [5],24.5%
same,Activity,MCF7 [6],Active
same,Flu intensity,MCF7 [7],1370
same,growth inhibition (GI),MCF7 [8],Dose-dependent effect
same,growth inhibition (GI),HepG2 [9],7.95%
same,Flu intensity,MCF7 [10],107
same,Activity,MCF7 [11],94.9%
same,growth inhibition (GI),COLO 205 [12],Dose-dependent effect
same,Activity,MCF7 [13],0.5%
same,growth inhibition (GI),HepG2 [14],20.3%
same,Flu intensity,MCF7 [15],1980
same,Activity,MCF7 [16],286%
same,Flu intensity,MCF7 [17],126
same,Activity,MCF7 [18],5.1%
same,Activity,MCF7 [19],30.9%
same,growth inhibition (GI),HepG2 [20],Dose-dependent effect
same,Flu intensity,MCF7 [21],1480
same,Activity,MCF7 [22],5.4%
same,Activity,MCF7 [23],74.5%
same,growth inhibition (GI),MCF7 [24],19.2%
same,Activity,MCF7 [25],214%
same,Activity,MCF7 [26],Active
same,Activity,MCF7 [27],19.5%
same,growth inhibition (GI),COLO 205 [28],12.1%
same,Activity,MCF7 [29],1.5%
same,growth inhibition (GI),COLO 205 [30],31.6%
same,Activity,MCF7 [31],15.8%
same,Activity,MCF7 [32],3.2%
same,Activity,MCF7 [33],Active
same,growth inhibition (GI),HepG2 [34],36.7%
same,Activity,MCF7 [35],8.73%
same,Activity,MCF7 [36],Active
same,Activity,MCF7 [37],88.1%
same,Activity,MCF7 [38],Active
same,growth inhibition (GI),MCF7 [39],7.01%
same,Activity,MCF7 [40],6.2%
same,Activity,MCF7 [41],181%
same,growth inhibition (GI),COLO 205 [42],5.85%
same,Activity,MCF7 [43],Active
same,growth inhibition (GI),COLO 205 [44],20.3%
same,growth inhibition (GI),MCF7 [45],31.3%
same,Flu intensity,MCF7 [46],87.1
same,Activity,MCF7 [47],0.7%
